In the library only some 2.2% were active in any assay of this set; here they are far more common.
CCR6 antag = antagonists of human CCR6 receptor; actives 0.49% (n = 340,000); P51684; CHO-K1 CCR6 PathHunter beta-arrestin, luminescence, CCL20-stimulated; inhibition, % at 20 µM;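 active = compounds whose inhibition of the agonist-driven luminescence signal at 20 µM reaches about 50%, limit read from the data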;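 also: cells stimulated with CCL20 at 14 nM final; plate controls were DMSO with CCL20 for no effect and DMSO without agonist for full effect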
CXCR6 block = blocks human CXCR6 beta-arrestin recruitment. CHO-K1 PathHunter CXCR6 beta-arrestin, luminescence. inhibition, % at 20 µM. actives 0.36% (n = 360,000). AID 602244; in the data active = inhibition above about 34%, passing the limit was not always enough;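 also: antagonist mode with CXCL16 agonist at 10 nM final; 0% = 10 nM CXCL16 with DMSO and 100% = unstimulated wells without agonist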
APJ ag = agonists of human APJ apelin receptor. P35414. CHO-K1 APJ PathHunter beta-arrestin, luminescence; 0% DMSO wells, 100% apelin. activation, % at 20 µM. actives 0.11% (n = 330,000). AID 2520;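 active = activation more than six SD over the plate average, tested at 20 µM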;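 also: 0% = DMSO alone and 100% = apelin-13 at 10 nM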
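assay system = CHO-K1 APJ beta-arrestin complementation cell line | input = cell density 1000 per well | dosing = compound 20 µM once, DMSO 1% | timing = compound 90 min 25 °C, reagent 1 h | measured by = luminescence from split beta-galactosidase complementation, Galacton Star/Emerald II substrate | read-out basis = APJ agonist activity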
APJ antagonist = antagonists of human APJ apelin receptor | P35414 | CHO-K1 APJ beta-arrestin complementation, luminescence | inhibition, % at 20 µM | actives 0.32% (n = 330,000) | AID 2521;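 active = inhibition above about 40% at 20 µM, limit read from the data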;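 also: cells challenged with 10 nM apelin-13 agonist together with compound; plate controls were apelin-13 plus DMSO wells for no effect and DMSO wells lacking apelin-13 for full effect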
EBI2 antag = EBI2 (human) antagonism; inhibition, % at 5 µM; P32249; EBI2 beta-arrestin recruitment, luminescence, 7a,25-OHC stimulated; actives 0.81% (n = 360,000); in the data active = inhibition above about 38%;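 also: enzyme fragment complementation signal reports receptor beta-arrestin coupling in cells; 0% = agonist plus DMSO wells and 100% = wells without agonist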
HTR2A ag = mouse HTR2A agonism via beta-arrestin recruitment; P35363; CHO-K1 mHTR2A beta-arrestin complementation, luminescence; percent of 30 µM serotonin response; activation, % at 7.6 µM; actives 0.66% (n = 360,000); AID 624169;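 active = activation above a run cutoff, the mean activation of all tested compounds plus 3 SD, cut at about 14% in these data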;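 also: 0% = plate median of compound wells and 100% = 30 µM serotonin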
OPRM1 ag = OPRM1 agonism in mouse HTR2A counterscreen; shares compounds with HTR2A ag; actives 5.3% (n = 2,300); AID 624380; activation, % at 9.3 µM; U2OS OPRM1 beta-arrestin PathHunter, luminescence; DMSO 0%, DAMGO 9.3 µM 100%;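 active = mean activation above the mean of DMSO-only wells plus 3 SD, cut at about 0.5% in these data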
Target sequence (P35372 whole entry, looked up): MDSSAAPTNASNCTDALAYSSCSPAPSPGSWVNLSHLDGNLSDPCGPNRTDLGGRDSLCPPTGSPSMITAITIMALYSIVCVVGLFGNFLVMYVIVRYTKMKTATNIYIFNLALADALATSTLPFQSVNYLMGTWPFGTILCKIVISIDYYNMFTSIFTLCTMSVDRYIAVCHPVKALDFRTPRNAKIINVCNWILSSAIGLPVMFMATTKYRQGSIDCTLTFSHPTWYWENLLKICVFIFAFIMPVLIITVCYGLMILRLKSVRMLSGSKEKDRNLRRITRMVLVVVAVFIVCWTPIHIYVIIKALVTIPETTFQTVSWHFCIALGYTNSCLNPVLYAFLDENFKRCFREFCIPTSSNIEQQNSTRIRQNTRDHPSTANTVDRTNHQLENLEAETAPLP
m5-HT2A ag conf = mouse HTR2A agonism confirmed; shares compounds with HTR2A ag; CHO-K1 PathHunter beta-arrestin recruitment, luminescence; DMSO 0%, 30 µM serotonin 100%; activation, % at 7.6 µM; actives 19% (n = 2,300);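 active = mean activation across triplicates above the hit threshold derived in the original primary screen, cut at about 15% in these data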
* = called active by the depositor; . = not tested or not shown.

SMILES	CCR6 antag	CXCR6 block	APJ ag	APJ antagonist	EBI2 antag	HTR2A ag	OPRM1 ag	m5-HT2A ag conf
CC(C)(C)C(=O)c1c(N)[nH]c(C(=O)c2ccccc2)c1-c1ccc(Cl)cc1Cl	.	2	.	.	6	16*	0	-1
Cc1ccc(Nc2nc(N)nc(CN3CCN(c4ccccc4)CC3)n2)cc1Cl	-1	-5	1	8	6	15*	0	70*
Cc1cc2c(C)nc(N/N=C/c3ccc(F)cc3)nc2o1	4	0	-1	9	-6	11	.	.
CCOC(=O)C(C(=O)OCC)C1N=C(N)N=C2Oc3ccccc3N21 (stereo not given)	15	-2	-7	21	-2	15*	0	0
O=C(Cc1ccccc1)NNC1CC(=O)N(c2ccccc2)C1=O (stereo not given)	3	-3	1	11	-13	2	.	.
CCc1nc2ccc(C(=O)NCc3ccccc3OC)cn2c1N(CC)CCOC	.	3	.	.	-11	5	.	.
CN1C(=O)Cc2cc(S(=O)(=O)N3CCN(c4cccc(Cl)c4)CC3)ccc21	5	-1	0	19	0	3	.	.
C=CCNc1ncnc2c1ncn2[C@H]1CN(Cc2cccc3ccccc23)C[C@@H](CO)O1	.	-2	.	.	6	-2	.	.
Cc1cccc(C)c1-n1nnnc1C1c2ccccc2C(=O)N1CCCN1CCOCC1 (stereo not given)	.	-3	.	.	-12	3	.	.
CCc1nc2ccc(C(=O)NCC3CCCCC3)cn2c1N(C)Cc1nccs1	.	2	.	.	-5	-4	.	.
COc1ccc(OCC(=O)N/N=C(\C)c2ccc(-n3ccnc3)cc2)cc1	-18	-3	-1	-8	-7	-1	.	.
O=C(O)/C=C\C(=O)Nc1ccc(N2CCN(c3cccc(Cl)c3)CC2)cc1	17	-10	-3	-7	-3	17*	-1	-5
Cc1ccccc1C(=O)Nc1ccnc(-c2ccncc2)n1	-1	-6	-3	-1	5	20*	0	1
CCN(CC)CCn1c(NC(=O)c2ccc(C(F)(F)F)cc2)nc2ccccc21	11	8	1	-33	-1	-5	.	.
CCCn1c(N)c(Sc2ccc(Cl)cc2)c(=O)n(CCC)c1=O	6	7	-3	-1	9	23*	-1	6
COc1ccc(-c2nc3ccccc3[nH]2)cc1	-1	-2	1	6	-6	0	.	.
COc1cc(C#Cc2ccc3cc(CCO)oc(=O)c3c2)cc(OC)c1	3	-7	4	4	14	17*	0	-2
Cc1cccc(N2CCN(C(=S)Nc3ccc4nc(N5CCOCC5)cc(C)c4c3)CC2C)c1 (stereo not given)	15	-14	1	7	20	16*	0	0
Cc1csc(-c2ccc3cc(Cl)cc(Cl)c3n2)n1	.	-10	.	.	3	-3	.	.
Cc1ccc(-c2cc(-c3ccccc3Cl)c(C#N)c(N)n2)o1	26	2	-5	21	17	0	.	.
Cc1cccc2sc(NNC(=O)C3=COCCO3)nc12	-9	-9	-2	5	-6	17*	0	-1
Cc1nc2cc(Cl)c([N+](=O)[O-])cc2s1	18	7	-2	11	-2	19*	-1	-1
COc1ccc(N(CC(=O)NCCSc2ccccn2)S(=O)(=O)c2ccccc2)c(OC)c1	8	1	4	-1	-4	-14	.	.
Cc1cccc(C)c1-n1nnnc1C(c1cc2ccccc2o1)N1CCN(C/C=C/c2ccccc2)CC1 (stereo not given)	.	11	.	.	34	-7	.	.
O=C(Cn1c(=O)c2cccn2c2cccnc21)N1CCN(c2ccc(Cl)cc2)CC1	3	4	-1	10	-3	15*	-1	-1
